From ChEMBL document CHEMBL3994624, “Antimalarial Pyrido[1,2-a]benzimidazoles: Lead Optimization, Parasite Life Cycle Stage Profile, Mechanistic Evaluation, Killing Kinetics, and in Vivo Oral Efficacy in a Mouse Model” (J Med Chem, 2017)
In brackets after ≈: the same amount, converted by molar mass. Activity calls are given as the source filed them. The calls are words filed in the database; no cut-off is given here.

What was measured:
Ferriprotoporphyrin IX [1] = test: Inhibition of beta hematin formation in ring stage of chloroquine-sensitive Plasmodium falciparum NF54 assessed as decrease in haemozoin level after 36 hrs by UV-vis spectra analysis
Method in brief: (§1)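 Synchronized ring-stage parasites treated with increasing drug concentrations, then cellular fractionation. Free haem and haemozoin quantified as iron (fg/cell) and compared with untreated control; significance by p-values; parasite survival overlaid.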

Ferriprotoporphyrin IX [2] = test: Inhibition of beta hematin formation in water/NP40/DMSO solution after 5 hrs
Ferriprotoporphyrin IX [3] = test: Inhibition of beta hematin formation in ring stage of chloroquine-sensitive Plasmodium falciparum NF54 assessed as increase in free heme level after 36 hrs by UV-vis spectra analysis; method in brief: as §1
Plasmodium falciparum [4] = test: Anti-plasmodial activity against multidrug resistant Plasmodium falciparum K1 by [3H]-hypoxanthine incorporation assay; type: functional
Method in brief: (§2)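 P. falciparum asexual blood-stage growth inhibition by [3H]hypoxanthine incorporation; chloroquine and artesunate run as reference drugs in every experiment; IC50 given as mean of ≥2 independent experiments.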

Plasmodium falciparum [5] = test: Anti-plasmodial activity against chloroquine-sensitive Plasmodium falciparum NF54 by [3H]-hypoxanthine incorporation assay; type: functional; method in brief: as §2
CHO = test: Cytotoxicity against CHO cells after by MTT assay; type: cell-based; settings: Cricetulus griseus
[6] = Selectivity index, ratio of IC50 for CHO cells to IC50 for chloroquine-sensitive Plasmodium falciparum NF54; type: toxicity; settings: hamster, read-out: Ratio IC50
Method in brief: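 Selectivity index = IC50 CHO / IC50 PfNF54.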

[7] = Metabolic stability in Balb/c mouse liver microsomes assessed as compound remaining at 1 uM in presence of NADPH after 30 mins by LC-MS/MS analysis; type: ADME, microsome; settings: read-out: Stability
Method in brief: (§3)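 Mouse and human liver microsomes; % compound remaining after 30 min.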

[8] = Metabolic stability in human liver microsomes assessed as compound remaining at 1 uM in presence of NADPH after 30 mins by LC-MS/MS analysis; type: ADME, microsome; settings: read-out: Stability; method in brief: as §3
Plasmodium falciparum [9] = test: Anti-plasmodial activity against chloroquine-sensitive Plasmodium falciparum NF54 late 4/5 stage gametocytes assessed as reduction in ATP levels after 24 hrs by BacTiter-Glo reagent based bioluminescence assay; type: functional; settings: NF54, 24 h
Plasmodium falciparum [10] = test: Ratio of IC50 for chloroquine-sensitive Plasmodium falciparum NF54 early 2/3 stage gametocytes to IC50 for chloroquine-sensitive Plasmodium falciparum NF54 late 4/5 stage gametocytes; type: functional
Method in brief: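 Early (stage II/III) and late (stage IV/V) gametocytes tested in parallel luciferase reporter assays; stage preference = EG IC50/LG IC50.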

Huh-7 = test: Cytotoxicity against human HuH7 cells at 1 to 10 uM after 48 hrs by Alamarblue assay; type: cell-based; settings: huh-7, 48 h
[11] = Kinetic solubility of the compound in FaSSIF at pH 6.5 after 2 hrs by shake flask method; type: physicochemical; settings: read-out: Kinetic_solubility
Plasmodium falciparum [12] = test: Ratio of IC50 for chloroquine-sensitive Plasmodium falciparum NF54 after 24 hrs to IC50 for chloroquine-sensitive Plasmodium falciparum NF54 after 72 hrs; type: functional
Plasmodium falciparum [13] = test: Anti-plasmodial activity against chloroquine-sensitive Plasmodium falciparum NF54 late 4/5 stage gametocytes after 48 hrs by luciferin-luciferase reaction based bioluminescence assay; type: functional; settings: NF54, 48 h
Plasmodium berghei [14] = test: Antimalarial activity against GFP-fused Plasmodium berghei ANKA liver stage infected in HuH7 cells pretreated for 1 hr followed by parasite infection after 48 hrs by luciferase reporter gene assay; type: functional, cell-based; settings: Huh-7
Plasmodium berghei [15] = test: Antimalarial activity against GFP-fused Plasmodium berghei ANKA liver stage infected in HuH7 cells pretreated for 1 hr followed by parasite infection at 1 uM after 48 hrs by luciferase reporter gene assay; type: functional, cell-based
Plasmodium berghei [16] = test: Antimalarial activity against GFP-fused Plasmodium berghei ANKA infected in mouse assessed as reduction in parasitemia at 50 mg/kg, po administered once daily for 4 days by flow cytometry relative to control; type: functional; design: scale not given: the % may be the effect or the level left
Method in brief: (§4)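 P. berghei-infected mice, 3 per group. Compound formulated in 90/10 Tween80/ethanol (v/v), diluted 10-fold with water, given orally once daily at 4, 24, 48 and 72 h post-infection. Outcomes: % parasitemia reduction versus untreated control, mean survival days, and cured/infected. Mice with <40% reduction euthanized on day 4.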

Plasmodium berghei [17] = test: Antimalarial activity against GFP-fused Plasmodium berghei ANKA infected in mouse assessed as mouse mean survival days at 50 mg/kg, po administered once daily for 4 days; type: functional
Method in brief: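 P. berghei-infected mice (n=3 per dose) dosed orally once daily on 4 consecutive days at 4, 24, 48 and 72 h after infection; compound in 90/10 Tween80/ethanol (v/v) diluted 10-fold with water. Read-outs were % parasitemia reduction, mean survival time in days and cure; mice with <40% parasitemia reduction euthanized on day 4.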

Plasmodium berghei [18] = test: Antimalarial activity against GFP-fused Plasmodium berghei ANKA infected in mouse assessed as protection against parasitemia at 50 mg/kg, po administered once daily for 4 days measured 30 days post infection by light microscopy; type: functional, organism-based; method in brief: as §4

| Compound | inhibition (Ferriprotoporphyrin IX [1]) | IC50 (Ferriprotoporphyrin IX [2]) | inhibition (Ferriprotoporphyrin IX [3]) | IC50 (Plasmodium falciparum [4]) | IC50 (Plasmodium falciparum [5]) | IC50 (CHO) | selectivity ratio [6] | remaining at 0.5 h, 1 µM [7] | remaining at 0.5 h, 1 µM [8] | IC50 (Plasmodium falciparum [9]) | Ratio IC50 (Plasmodium falciparum [10]) | Activity (Huh-7) | solubility kinetic at 2 h [11] | Ratio IC50 (Plasmodium falciparum [12]) | IC50 (Plasmodium falciparum [13]) | IC50 (Plasmodium berghei [14]) | Activity (Plasmodium berghei [15]) | Activity (Plasmodium berghei [16]) | MSD (Plasmodium berghei [17]) | Activity (Plasmodium berghei [18]) |
| --- | --- | --- | --- | --- | --- | --- | --- | --- | --- | --- | --- | --- | --- | --- | --- | --- | --- | --- | --- | --- |
| CCNCCNc1cc(-c2ccc(Cl)c(Cl)c2)c(C#N)c2nc3ccccc3n12 | Dose-dependent effect | < 45 µM | Dose-dependent effect | 0.12 µM | 0.11 µM | 1.55 µM | 14 | 65% | 60% | 0.59 µM | 1.2 | Non-Toxic | – | – | – | – | – | – | – | – |
| CCNCCNc1cc(C2CCCCC2)c(C#N)c2nc3ccccc3n12 | – | – | – | 0.67 µM | 0.47 µM | 3.19 µM | 7 | 42% | – | 0.46 µM | 3.3 | Non-Toxic | 10 µM (≈ 3.61 µg/mL) | – | – | – | – | – | – | – |
| CCN(CC)CCCC(C)Nc1cc(-c2ccc(C(F)(F)F)cc2)c(C#N)c2nc3ccccc3n12 (configuration not stated) | – | – | – | 0.4 µM | 0.69 µM | 2.91 µM | 4 | 32% | 53% | 3.02 µM | 0.7 | Non-Toxic | 85 µM (≈ 42 µg/mL) | <1.5 | – | – | – | – | – | – |
| CCc1nc(N)nc(N)c1-c1ccc(Cl)cc1 [PYRIMETHAMINE] | – | – | – | – | – | – | – | – | – | – | – | – | – | 6 | – | – | – | – | – | – |
| CN1CCC(Nc2cc(-c3ccc(C(F)(F)F)cc3)c(C#N)c3nc4ccccc4n23)CC1 | – | – | – | 1 µM | 0.44 µM | 5.98 µM | 14 | 63% | 75% | – | – | – | < 5 µM | <1.5 | – | – | – | – | – | – |
| CCNCCNc1cc(-c2ccc(C(F)(F)F)cc2)c(C#N)c2nc3cc(Cl)ccc3n12 | – | < 45 µM | – | 0.03 µM | 0.03 µM | 8.71 µM | 362 | 75% | 87% | – | 1.1 | Non-Toxic | – | 1.5 - 2 | 0.82 µM | – | – | – | – | – |
| N#Cc1c(-c2ccc(C(F)(F)F)cc2)cc(NC2CCNCC2)n2c1nc1ccccc12 | – | – | – | 0.82 µM | 0.36 µM | 16.5 µM | 46 | 65% | 99% | 1.16 µM | 1.6 | Non-Toxic | – | – | – | 3.31 µM | Active | – | – | – |
| COc1cc(NC(C)CCCN)c2ncccc2c1 (configuration not stated) [PRIMAQUINE] | – | – | – | – | – | – | – | – | – | – | – | – | – | – | – | 8.42 µM | – | – | – | – |
| N#Cc1c(-c2ccc(C(F)(F)F)cc2)cc(NCCn2ccnc2)n2c1nc1ccccc12 | – | < 45 µM | – | 0.79 µM | 0.39 µM | 10.5 µM | 27 | – | – | 1.02 µM | 1.1 | Non-Toxic | – | 1.5 - 2 | – | – | – | – | – | – |
| CCNCCNc1cc(-c2ccc(F)cc2)c(C#N)c2nc3ccccc3n12 | – | – | – | 0.54 µM | 0.33 µM | 11.5 µM | 35 | – | – | 1.77 µM | 2.1 | Non-Toxic | – | – | – | – | – | – | – | – |
| CCNCCNc1c(C)c(-c2ccc(C(F)(F)F)cc2)c(C#N)c2nc3ccccc3n12 | – | – | – | – | 1.28 µM | – | – | 80% | 85% | 2.57 µM | 0.8 | Non-Toxic | < 5 µM | – | – | 2.85 µM | Active | – | – | – |
| CCNCCNc1cc(-c2ccc(C(F)(F)F)cc2)c(C#N)c2nc3cccc(Cl)c3n12 | – | – | – | 0.26 µM | 0.14 µM | 1.63 µM | 5 | 93% | 89% | – | – | – | 10 µM (≈ 4.58 µg/mL) | – | – | – | – | 85% | 7 days | inactive |
| CCNCCNc1cc(-c2ccc(C(F)(F)F)cc2)c(C#N)c2nc3ccccc3n12 | – | < 45 µM | – | – | – | 1.56 µM | 13 | 97% | 84% | – | 2.4 | Non-Toxic | < 5 µM | <1.5 | 0.62 µM | – | – | – | – | – |
| N#Cc1c(-c2ccc(C(F)(F)F)cc2)cc(NCCN2CCC(O)C2)n2c1nc1ccccc12 (configuration not stated) | – | – | – | 0.03 µM | 0.04 µM | 6.12 µM | 153 | 51% | – | – | – | – | < 5 µM | 18 | – | – | – | – | – | – |
| O=C1C(O)=C([C@H]2CC[C@H](c3ccc(Cl)cc3)CC2)C(=O)c2ccccc21 [ATOVAQUONE] | – | – | – | – | – | – | – | – | – | – | – | – | – | – | – | 0.001 µM | – | – | – | – |
| CCNCCNc1cc(C2CCCC2)c(C#N)c2nc3ccccc3n12 | – | – | – | 0.82 µM | 0.83 µM | 3.77 µM | 5 | – | – | 0.67 µM | 1.7 | Non-Toxic | – | – | – | – | – | – | – | – |
| CCNCCNc1cc(-c2cccc(F)c2)c(C#N)c2nc3ccccc3n12 | – | – | – | 1 µM | 0.38 µM | 5.18 µM | 13 | 100% | 89% | 3.63 µM | 1.2 | Non-Toxic | 25 µM (≈ 9.34 µg/mL) | <1.5 | – | – | – | 61% | 24 days | – |
